{"data": "Measured values from different studies", "ERBB2": "Receptor tyrosine-protein kinase erbB-2 (ERBB2, Homo sapiens, UniProt P04626)", "60 kDa heat shock protein, mitochondrial": "60 kDa heat shock protein, mitochondrial (Homo sapiens, UniProt P10809)", "CYP2C19": "Cytochrome P450 2C19 (CYP2C19, Homo sapiens, UniProt P33261)", "SLC22A11": "Solute carrier family 22 member 11 (SLC22A11, Homo sapiens, UniProt Q9NSA0)", "note": "Protocols differ between the studies behind these lines."}
{"SMILES": "O=C1CCc2ccccc2O1", "target": "Carbonic anhydrase 2 (CA2, Homo sapiens, UniProt P00918)", "test": "enzyme activity, inhibitor, stopped-flow", "endpoint": "Ki", "value": "48.5 µM"}
{"SMILES": "COc1ccc2[nH]c(C(=O)Nc3nc(CC(=O)O)cs3)cc2c1", "target": "ERBB2", "test": "enzyme activity, inhibitor", "endpoint": "IC50", "value": "1.77 µM"}
{"SMILES": "Cc1nn(C)c2ncc(C(=O)NCC3CC(Br)=NO3)c(Cl)c12 (stereo not drawn)", "target": "60 kDa heat shock protein, mitochondrial", "test": "ATPase activity, inhibitor", "endpoint": "IC50", "value": "> 250 µM"}
{"SMILES": "Cn1nc2c(=O)n(C3CC3)cnc2c1[C@](O)(c1cnc(C(F)(F)F)c(Cl)c1)C(F)(F)F", "target": "CYP2C19", "test": "enzyme activity, inhibitor", "test system": "human, liver microsomes", "conditions": "pH 7.4", "endpoint": "IC50", "value": "> 20 µM"}
{"SMILES": "O=C1c2cccc3c2[C@H](CCC3)CN1[C@@H]1CN2CCC1CC2", "target": "5-hydroxytryptamine receptor 3A (HTR3A, Homo sapiens, UniProt P46098)", "test": "ligand displacement, radioligand", "endpoint": "Ki", "value": "0.000246 µM"}
{"SMILES": "Cn1ncc2c(Cl)c(C(=O)NCc3ccccc3)cnc21", "target": "60 kDa heat shock protein, mitochondrial", "test": "ATPase activity, inhibitor", "endpoint": "IC50", "value": "> 250 µM"}
{"SMILES": "Cn1cncc1[C@@](N)(c1ccc(Cl)cc1)c1ccc2c(c1)c(-c1cccc(Cl)c1)cc(=O)n2C", "target": "CYP2C19", "test": "enzyme activity, inhibitor", "test system": "human, liver microsomes", "endpoint": "Ki", "value": "0.75 µM"}
{"SMILES": "O=C1CC[C@H](N2Cc3cc(N4CCN(CC5CCN(c6ccc([C@@H]7c8ccc(O)cc8CC[C@@H]7c7ccccc7)cc6)CC5)CC4)ccc3C2=O)C(=O)N1", "target": "Androgen receptor (AR, Homo sapiens, UniProt P10275)", "test": "ligand displacement, radioligand", "endpoint": "IC50", "value": "0.1 µM"}
{"SMILES": "CC(C)(C)OC(=O)N1CCN(Cc2ccn(Cc3ccc(Cl)cc3)c(=O)c2O)CC1", "target": "Lysine-specific demethylase 3B (KDM3B, Homo sapiens, UniProt Q7LBC6)", "test": "enzyme activity, inhibitor, AlphaScreen", "endpoint": "IC50", "value": "4.79 µM"}
{"SMILES": "Nc1ncnc2c1ncn2[C@@H]1O[C@H](CO)[C@@H](O)[C@H]1O", "target": "SLC22A11", "test": "transporter uptake, inhibitor, radiometric", "conditions": "oocytes", "endpoint": "IC50", "value": "> 2000 µM"}
{"SMILES": "O=C(O)Cc1csc(NC(=O)c2cc3ccccc3[nH]2)n1", "target": "ERBB2", "test": "enzyme activity, inhibitor", "endpoint": "IC50", "value": "0.618 µM"}
{"SMILES": "Cn1c(=O)c2c(ncn2C)n(C)c1=O", "target": "SLC22A11", "test": "transporter uptake, inhibitor, radiometric", "conditions": "oocytes", "endpoint": "IC50", "value": "575 µM"}
{"SMILES": "Cn1nc2c(=O)n(C3CC3)ncc2c1[C@](O)(c1cnc(C(F)(F)F)c(Cl)c1)C(F)(F)F", "target": "CYP2C19", "test": "enzyme activity, inhibitor", "test system": "human, liver microsomes", "conditions": "pH 7.4", "endpoint": "IC50", "value": "> 20 µM"}
{"SMILES": "CNC(=O)c1ccc(Nc2ncc(C(F)(F)F)c(NCc3nccnc3N(C)S(C)(=O)=O)n2)cc1", "target": "cGMP-dependent 3',5'-cyclic phosphodiesterase (PDE2A, Homo sapiens, UniProt O00408)", "test": "enzyme activity, inhibitor", "endpoint": "IC50", "value": "3.8 µM"}
{"SMILES": "COC(=O)Nc1nc2ccc(C(=O)c3ccccc3)cc2[nH]1", "target": "Tyrosine-protein kinase ABL1 (ABL1, Homo sapiens, UniProt P00519)", "test": "enzyme activity, inhibitor, mobility shift", "endpoint": "IC50", "value": "1.78 µM"}
